# Screening results (PubChem BioAssay)
# IDH1 R132H inh: inhibitors of human IDH1 R132H; O75874; IDH1 R132H reductase, diaphorase/resazurin fluorescence, 60 min; inhibition, % at 10 µM; 70,000 compounds, 0.18% hits; AID 624101; in the data active = inhibition above about 34%; inconclusive = no clear call, values can overlap the other calls; inactive = below about 11%;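 also: 0% = DMSO and 100% = no enzyme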
# Target sequence (O75874 whole entry R132H): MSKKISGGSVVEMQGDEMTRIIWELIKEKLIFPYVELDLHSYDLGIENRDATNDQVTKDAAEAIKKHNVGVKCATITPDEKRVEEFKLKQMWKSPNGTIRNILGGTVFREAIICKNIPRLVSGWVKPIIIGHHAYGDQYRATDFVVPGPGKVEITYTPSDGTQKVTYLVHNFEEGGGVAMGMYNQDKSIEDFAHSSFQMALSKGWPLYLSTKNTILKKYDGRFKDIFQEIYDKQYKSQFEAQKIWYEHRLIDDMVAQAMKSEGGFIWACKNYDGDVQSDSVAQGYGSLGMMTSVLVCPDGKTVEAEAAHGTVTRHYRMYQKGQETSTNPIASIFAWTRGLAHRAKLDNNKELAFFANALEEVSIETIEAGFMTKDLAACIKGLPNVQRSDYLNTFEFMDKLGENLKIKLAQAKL
# T cruzi growth-1: T. cruzi proliferation inhibition | inhibition, % at 8.34 µM | 77,000 compounds, 5.9% hits | T. cruzi beta-gal in NIH3T3, GalScreen luminescence, 90 h;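 active = mean inhibition above about 93%, with at least 55% of replicates each passing it, limit read from the data, passing the limit was not always enough; inconclusive = only one of those two conditions holds; inactive = neither condition holds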
# KDM4C inh: blocks human GASC-1 (KDM4C) demethylase activity; Q9H3R0; GST-KDM4C 2-372, H3K9me3 peptide, LANCE TR-FRET; inhibition, % at 12.5 µM; 96,000 compounds, 0.15% hits; AID 720574;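 active = mean replicate inhibition above about 25%, with at least 55% of replicates also reaching it, limit read from the data, passing the limit was not always enough; inconclusive = only one of those two conditions met; inactive = neither condition met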
#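 System: N-terminal GST-fused human GASC-1 (KDM4C) fragment, residues 2-372; amount: enzyme final amount 10 nM; incubation: reaction 30 min RT, detection step 1 h RT; medium: HEPES buffer, pH 7.5, plus ascorbate; technique: LANCE TR-FRET, Eu antibody, ULight-streptavidin, EDTA, ex 340 nm, em 618/671 nm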
# T cruzi growth-2: inhibitors of T. cruzi proliferation; shares compounds with T cruzi growth-1; T. cruzi beta-gal in NIH3T3, GalScreen luminescence, 90 h; inhibition, % at 8.35 µM; 5,600 compounds, 72% hits; AID 651739;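 active = mean replicate inhibition above about 95% and at least 55% of replicates individually reaching it, limit read from the data; inconclusive = only one of the two criteria is met; inactive = neither criterion is met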
# T cruzi growth-3: inhibitors of T. cruzi proliferation. 5,600 compounds, 21% hits. inhibition, % at 2.09 µM. T. cruzi beta-gal in NIH3T3, GalScreen luminescence, 90 h. shares compounds with T cruzi growth-1. AID 651740;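 active = mean inhibition above about 95%, with at least 55% of replicates also reaching it, limit read from the data; inconclusive = meets just one of the two conditions; inactive = meets neither condition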;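 also: plate controls were neutral control median for no effect and positive control median for full effect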
# 3T3 cytotox: kills mouse NIH/3T3 fibroblasts | NIH/3T3 viability, CellTiter-Glo ATP luminescence, 90 h | shares compounds with T cruzi growth-1 | 5,600 compounds, 14% hits | cytotoxicity (signal decrease), % at 8.35 µM;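 active = mean signal decrease across replicates above about 35% based on untreated-well scatter, with enough replicates individually passing, limit read from the data; inconclusive = no rule stated though some were filed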;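 also: 0% = median of neutral control wells and 100% = median of positive control wells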
# 3T3 cytotox 2: kills mouse NIH/3T3 fibroblasts; shares compounds with T cruzi growth-1; NIH/3T3 viability, CellTiter-Glo ATP luminescence, 90 h; inhibition, % at 24.9 µM; 5,600 compounds, 56% hits; AID 651744;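 active = mean loss of cell viability signal at or above a set limit, and enough replicates individually reaching it; inconclusive = meets only the mean limit or only the replicate share; inactive = meets neither condition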;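 also: 0% = median of neutral control wells and 100% = median of positive control wells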
# The depositor's hits bear a star; ? = inconclusive; . = no result shown. This is one part of a sample in which hits are shown more often than they occur.
SMILES,IDH1 R132H inh,T cruzi growth-1,KDM4C inh,T cruzi growth-2,T cruzi growth-3,3T3 cytotox,3T3 cytotox 2
CN(C)[C@@H]1CCc2[nH]c3ccc(NC(=O)c4ccc(F)cc4)cc3c2C1,0.4,.,.,.,.,.,.
O=C(C[C@@H]1CC[C@H]2[C@@H](COC[C@H](O)CN2S(=O)(=O)c2ccccc2)O1)Nc1ccc(-c2ccccc2)cc1,.,70.3,-2.3,.,.,.,.
C[C@H](CO)N1C[C@H](C)[C@H](CN(C)C(=O)NC2CCCC2)Oc2cc(/C=C/c3ccccc3)ccc2S1(=O)=O,-0.7,94.2,-1.3,.,.,.,.
C[C@@H]1CCCCO[C@@H](CN(C)C(=O)Nc2ccc(F)cc2)[C@@H](C)CN([C@H](C)CO)C(=O)c2cc(NC(=O)Cc3ccccc3)ccc2O1,0.9,55.9,-1.0,.,.,.,.
CC(C(=O)Nc1ccccc1-c1ccccc1)N(c1ccccc1)S(C)(=O)=O (stereo not given),-0.3,.,.,.,.,.,.
C[C@H]1CCCCO[C@@H](CN(C)C(=O)Nc2ccc(C(F)(F)F)cc2)[C@@H](C)CN([C@@H](C)CO)C(=O)c2cc(NS(C)(=O)=O)ccc2O1,-0.3,108.8*,0.7,107.1*,34.6,24.0,0.0
C[C@H]1CN([C@@H](C)CO)S(=O)(=O)c2ccc(C#CC3CC3)cc2O[C@H]1CN(C)Cc1cccc(F)c1,-1.5,.,9.3,.,.,.,.
NC(=O)c1c(NC(=O)COc2ccc3ccccc3c2)sc2c1CCCCCC2,-0.3,.,.,.,.,.,.
O=C(C1CCC1)N1CCCCN2[C@H](C1)[C@H](c1ccc(-c3ccncc3)cc1)[C@@H]2CO,.,55.1,-1.4,.,.,.,.
C[C@@H]1CN([C@@H](C)CO)S(=O)(=O)c2ccc(-c3ccncc3)cc2O[C@H]1CN(C)S(=O)(=O)c1ccccc1F,0.1,.,0.0,.,.,.,.
CC(C)NC(=O)N(C)C[C@H]1Oc2cc(-c3ccncc3)ccc2S(=O)(=O)N([C@@H](C)CO)C[C@H]1C,1.2,?,-2.0,63.8,-14.4,5.6,20.0
O=C(C1CC1)N1CCCCN2[C@@H](CO)[C@H](c3ccc(C#CC4CCCC4)cc3)[C@@H]2C1,.,94.8,-1.2,.,.,.,.
COCC#Cc1ccc([C@@H]2[C@@H](CO)N3CCCCN(C(=O)NC4CCCC4)C[C@@H]23)cc1,.,73.0,-0.5,.,.,.,.
CO[C@@H]1CN(C)C(=O)c2cc(NC(=O)c3nc4ccccc4s3)ccc2OC[C@H](C)N(Cc2ccncc2)C[C@@H]1C,0.1,99.0*,0.0,89.9,44.0,-15.4,61.1*
CS(=O)(=O)N(CC(=O)Nc1ccc(F)c(F)c1)c1ccc(Br)cc1,0.0,.,.,.,.,.,.
Cc1cc(C)c(NC(=O)CN(C)S(=O)(=O)c2ccccc2)c(C)c1,0.9,.,.,.,.,.,.
Cn1cnc(S(=O)(=O)N2CCCCN3[C@@H](CO)[C@H](c4ccc(-c5ccccc5)cc4)[C@@H]3C2)c1,.,100.4*,0.2,-13.5,9.9,9.0,32.6*
Cn1c(SCC(=O)n2c3c(c4ccccc42)CCCC3)nnc1-c1cccc([N+](=O)[O-])c1,0.1,.,.,.,.,.,.
COCC(=O)Nc1ccc2c(c1)[C@H]1C[C@@H](CC(=O)NCc3ccc(-c4ccccc4)cc3)O[C@@H](CO)[C@H]1O2,0.0,35.5,-1.1,.,.,.,.
N#Cc1ccc(/C=N/NC(=O)CCCCC(=O)NO)cc1,-0.2,.,.,.,.,.,.
COc1cccc(-c2ccc([C@@H]3[C@@H](CO)N(C(=O)Cc4ccccc4)[C@H]3C#N)cc2)c1,.,85.1,2.0,.,.,.,.
CNC(=O)CN(c1cc(C)ccc1OC)S(C)(=O)=O,0.8,.,.,.,.,.,.
CC(NS(=O)(=O)c1ccc(F)cc1)C(=O)Nc1cc(Cl)ccc1Oc1ccccc1 (stereo not given),0.4,.,.,.,.,.,.
O=S(=O)(CCc1nnc(-c2ccccc2)o1)c1ccc(Cl)cc1,0.1,.,.,.,.,.,.
COCC(=O)N(C)C[C@H]1[C@H](c2ccc(-c3cccnc3)cc2)[C@H](CO)N1C(C)=O,.,101.4*,-1.2,6.8,-0.1,-25.6,-12.5
SMILES,IDH1 R132H inh,T cruzi growth-1,KDM4C inh,T cruzi growth-2,T cruzi growth-3,3T3 cytotox,3T3 cytotox 2
O=C(Nc1ccc(F)cc1)N1CCCCN2[C@H](CO)[C@H](c3ccc(C4=CCCCC4)cc3)[C@@H]2C1,.,118.2*,-0.3,106.5*,98.1*,1.3,63.0*
C[C@H](CO)N1C[C@H](C)[C@H](CN(C)C(=O)Nc2ccc(C(F)(F)F)cc2)OCCCC[C@H](C)Oc2ccc(NC(=O)c3ccncc3)cc2C1=O,.,107.4*,0.0,108.7*,99.1*,22.6,37.2*
C[C@@H]1CN([C@@H](C)CO)C(=O)c2cccc(NC(=O)Nc3ccc(F)cc3)c2O[C@@H]1CN(C)Cc1ccc(Cl)c(Cl)c1,1.0,28.9,4.2,.,.,.,.
Cc1ccccc1-c1ccc([C@H]2[C@H]3CN(S(=O)(=O)c4cn(C)cn4)CCCCN3[C@H]2CO)cc1,.,113.7*,-1.9,60.0,-18.9,19.4,?
CC(C)CC#Cc1ccc2c(c1)O[C@H](CN(C)Cc1cncnc1)[C@@H](C)CN([C@H](C)CO)S2(=O)=O,-3.3,103.4*,2.3,94.4,106.4*,47.4*,60.6*
CCCC#Cc1ccc([C@H]2[C@@H](CO)N3CCCCN(CC4CCOCC4)C[C@H]23)cc1,.,124.4*,0.4,93.0,78.4,30.1,100.8*
Cc1ccccc1-c1ccc([C@@H]2[C@H](CO)N3CCCCN(S(=O)(=O)c4cn(C)cn4)C[C@@H]23)cc1,.,62.6,0.7,.,.,.,.
O=C(CN1CCN(S(=O)(=O)c2ccc3ccccc3c2)CC1)Nc1cc(Cl)ccc1Cl,0.7,.,.,.,.,.,.
CN(C)C(=O)c1ccc(-c2ccc([C@@H]3[C@@H](CO)N4CCCCN(C(=O)C5CCCC5)C[C@@H]34)cc2)cc1,.,53.6,.,.,.,.,.
COc1ccc(CN(C)C[C@H]2OCCCC[C@H](C)Oc3ccc(NS(=O)(=O)c4ccc(Cl)cc4)cc3C(=O)N([C@@H](C)CO)C[C@@H]2C)cc1,2.0,?,-0.8,101.3*,37.3,5.7,104.2*
C[C@H]1CN([C@@H](C)CO)S(=O)(=O)c2ccc(Br)cc2O[C@@H]1CN(C)S(=O)(=O)c1ccccc1F,.,87.4,-0.4,.,.,.,.
Cc1ccc(S(=O)(=O)N(C)C[C@@H]2OCCCC[C@H](C)Oc3ccc(NS(=O)(=O)c4cccs4)cc3C(=O)N([C@H](C)CO)C[C@H]2C)cc1,-2.9,117.7*,1.4,105.0*,39.4,7.8,-2.3
CCCC#Cc1ccc2c(c1)O[C@@H](CN(C)C(=O)c1ccccc1F)[C@H](C)CN([C@@H](C)CO)S2(=O)=O,-4.6,111.8*,-1.5,103.5*,77.3,31.5,84.9*
C[C@@H]1CN([C@@H](C)CO)S(=O)(=O)c2ccc(C3=CCCC3)cc2O[C@H]1CN(C)C(=O)C1CCCCC1,.,?,-0.7,90.7,60.2,26.2,41.2*
